This is an account of results in ChEMBL document CHEMBL4229344 (Eur J Med Chem, 2018).

Series [1] has as its system Tyrosine-protein kinase ABL1 (Homo sapiens), P00519 [E255K]. The experiment in a line: Binding affinity to human phosphorylated ABL1 E255K mutant (S229 to K512 residues) expressed in mammalian expression system assessed as residual binding level at 1 uM by Kinomescan method relative to control. The procedure, abridged:
(§1)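 Kinome-wide single-concentration binding screen (KINOMEscan) at 1 μM against a panel of 468 purified kinases and mutants. Read-out is relative binding of each kinase compared with control. Selectivity across the panel was summarised as an S(10) score.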

Series [2] deals with NUAK family SNF1-like kinase 1 (Homo sapiens) (UniProt O60285). The experiment in a line: Binding affinity to wild-type human partial length ARK5 (E25 to I332 residues) expressed in bacterial expression system assessed as residual binding level at 1 uM by Kinomescan method relative to control. The procedure, abridged: (§2)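 Single-concentration KINOMEscan (DiscoverX) binding screen at 1 μM against a panel of 468 purified kinases and mutants. The read-out is binding relative to control.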

Series [3] has as its system Epidermal growth factor receptor (Homo sapiens), P00533 [L861Q]. The experiment in a line: Binding affinity to human partial length EGFR L861Q mutant (R669 to V1011 residues) expressed in bacterial expression system assessed as residual binding level at 1 uM by Kinomescan method relative to control. The procedure, abridged:
as §1

Series [4] has as its target Ephrin type-B receptor 1 (Homo sapiens) (UniProt P54762). The experiment in a line: Binding affinity to wild-type human partial length EPHB1 (P589 to T911 residues) expressed in bacterial expression system assessed as residual binding level at 1 uM by Kinomescan method relative to control.
In series [5] the target is Focal adhesion kinase 1 (Homo sapiens) (UniProt Q05397). The experiment in a line: Binding affinity to wild-type human partial length FAK (D402 to R696 residues) expressed in bacterial expression system assessed as residual binding level at 1 uM by Kinomescan method relative to control.
Series [6] addresses Fibroblast growth factor receptor 4 (Homo sapiens) (UniProt P22455). The experiment in a line: Binding affinity to wild-type human partial length FGFR4 (G402 to E713 residues) expressed in bacterial expression system assessed as residual binding level at 1 uM by Kinomescan method relative to control. In short, it runs like this: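 Kinome-wide competition binding screen against a panel of 468 purified kinases/mutants, with the test compound at a single concentration of 1 μM. Read-out is the relative binding activity of each kinase in the presence of compound.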

The target of series [7] is Homeodomain-interacting protein kinase 3 (Homo sapiens) (UniProt Q9H422). The experiment in a line: Binding affinity to wild-type human partial length HIPK3 (M153 to N562 residues) expressed in mammalian expression system assessed as residual binding level at 1 uM by Kinomescan method relative to control.
Series [8] relates to Leucine-rich repeat serine/threonine-protein kinase 2 (Homo sapiens), Q5S007 [G2019S]. The experiment in a line: Binding affinity to human partial length LRRK2 G2019S mutant (H970 to E2527 residues) expressed in mammalian expression system assessed as residual binding level at 1 uM by Kinomescan method relative to control. The procedure, abridged:
as §1

Series [9] concerns the target Dual specificity mitogen-activated protein kinase kinase 4 (Homo sapiens) (UniProt P45985). The experiment in a line: Binding affinity to wild-type human partial length MEK4 (S84 to D399 residues) expressed in mammalian expression system assessed as residual binding level at 1 uM by Kinomescan method relative to control.
For series [10], the target named is MAP kinase-interacting serine/threonine-protein kinase 1 (Homo sapiens) (UniProt Q9BUB5). The experiment in a line: Binding affinity to wild-type human full length MKNK1 (M1 to L424 residues) expressed in mammalian expression system assessed as residual binding level at 1 uM by Kinomescan method relative to control. In short, it runs like this:
as §2

In series [11] the target is Myosin light chain kinase family member 4 (Homo sapiens) (UniProt Q86YV6). The experiment in a line: Binding affinity to wild-type human partial length MYLK4 (V79 to S380 residues) expressed in bacterial expression system assessed as residual binding level at 1 uM by Kinomescan method relative to control.
In series [12] the target is Phosphatidylinositol 4,5-bisphosphate 3-kinase catalytic subunit gamma isoform (Homo sapiens) (UniProt P48736). The experiment in a line: Binding affinity to wild-type human partial length PIK3CG (S144 to A1102 residues) expressed in mammalian expression system assessed as residual binding level at 1 uM by Kinomescan method relative to control.
The target in series [13] is Serine/threonine-protein kinase SBK1 (Homo sapiens) (UniProt Q52WX2). The experiment in a line: Binding affinity to wild-type human partial length SBK1 (P23 to P348 residues) expressed in mammalian expression system assessed as residual binding level at 1 uM by Kinomescan method relative to control.
Series [14] has as its target Serine/threonine-protein kinase SIK1 (Homo sapiens) (UniProt P57059). The experiment in a line: Binding affinity to wild-type human partial length SIK (M1 to Y304 residues) expressed in bacterial expression system assessed as residual binding level at 1 uM by Kinomescan method relative to control.
Series [15] has as its target SRSF protein kinase 2 (Homo sapiens) (UniProt P78362). The experiment in a line: Binding affinity to wild-type human full length SRPK2 (M1 to S686 residues) expressed in bacterial expression system assessed as residual binding level at 1 uM by Kinomescan method relative to control. The procedure, abridged:
as §2

The target of series [16] is Serine/threonine-protein kinase 16 (Homo sapiens) (UniProt O75716). The experiment in a line: Binding affinity to wild-type human partial length STK16 (G11 to I305 residues) expressed in bacterial expression system assessed as residual binding level at 1 uM by Kinomescan method relative to control.
Series [17] concerns the target Serine/threonine-protein kinase ULK1 (Homo sapiens) (UniProt O75385). The experiment in a line: Binding affinity to wild-type human partial length ULK1 (M1 to T309 residues) expressed in mammalian expression system assessed as residual binding level at 1 uM by Kinomescan method relative to control.
Series [18] addresses Serine/threonine-protein kinase 32A (Homo sapiens) (UniProt Q8WU08). The experiment in a line: Binding affinity to wild-type human full length YANK1 (M1 to L396 residues) expressed in mammalian expression system assessed as residual binding level at 1 uM by Kinomescan method relative to control. In short, it runs like this: as §2
Series [19] has as its target Mast/stem cell growth factor receptor Kit (Homo sapiens, UniProt P10721). The experiment in a line: Inhibition of TEL-fused c-KIT (unknown origin) expressed in mouse BA/F3 cells assessed as growth inhibition after 72 hrs by CellTiter-Glo or CCK-8 assay. The class given is cell-based. In short, it runs like this:
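Parental BaF3 or IL-3-independent TEL-kinase BaF3 lines, made by retroviral infection and puromycin selection, grown in RPMI 1640 with 10% FBS. Cells seeded at 1–3 × 10^4 cells/mL with serial compound concentrations for 72 h. Viability read by CellTiter-Glo luminescence or CCK-8 absorbance at 450/655 nm and normalised to DMSO. GI50 obtained by triplicate testing with linear regression. Selectivity is the ratio of the two GI50 values.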
In general terms: Cellular ATP, detected with luciferase, serves as a proxy for viable cell number.

A short description of series [20]: AUC (0 to t) in Sprague-Dawley rat at 1 mg/kg, iv. The class given is ADME, organism-based. Conditions: in vivo. In short, it runs like this:
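Male Sprague-Dawley rats (6–8 weeks) fasted overnight, dosed IV or orally; compound dissolved in 5% DMSO/40% PEG400/55% saline (dosing solution 1 mg/mL). Blood (~0.2 mL) from jugular vein into heparin; IV sampling 1 min–8 h, oral 5 min–24 h. Plasma separated by centrifugation at 2–8 °C, stored at −80 °C until analysis.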

The term GI50 denotes the concentration giving 50% growth inhibition. A word on the AUC(0-t): it is the area under the concentration-time curve up to a stated or last time point.

Sequence of Homeodomain-interacting protein kinase 3 (Homo sapiens) (Q9H422 whole entry, looked up, the tested form may be a part): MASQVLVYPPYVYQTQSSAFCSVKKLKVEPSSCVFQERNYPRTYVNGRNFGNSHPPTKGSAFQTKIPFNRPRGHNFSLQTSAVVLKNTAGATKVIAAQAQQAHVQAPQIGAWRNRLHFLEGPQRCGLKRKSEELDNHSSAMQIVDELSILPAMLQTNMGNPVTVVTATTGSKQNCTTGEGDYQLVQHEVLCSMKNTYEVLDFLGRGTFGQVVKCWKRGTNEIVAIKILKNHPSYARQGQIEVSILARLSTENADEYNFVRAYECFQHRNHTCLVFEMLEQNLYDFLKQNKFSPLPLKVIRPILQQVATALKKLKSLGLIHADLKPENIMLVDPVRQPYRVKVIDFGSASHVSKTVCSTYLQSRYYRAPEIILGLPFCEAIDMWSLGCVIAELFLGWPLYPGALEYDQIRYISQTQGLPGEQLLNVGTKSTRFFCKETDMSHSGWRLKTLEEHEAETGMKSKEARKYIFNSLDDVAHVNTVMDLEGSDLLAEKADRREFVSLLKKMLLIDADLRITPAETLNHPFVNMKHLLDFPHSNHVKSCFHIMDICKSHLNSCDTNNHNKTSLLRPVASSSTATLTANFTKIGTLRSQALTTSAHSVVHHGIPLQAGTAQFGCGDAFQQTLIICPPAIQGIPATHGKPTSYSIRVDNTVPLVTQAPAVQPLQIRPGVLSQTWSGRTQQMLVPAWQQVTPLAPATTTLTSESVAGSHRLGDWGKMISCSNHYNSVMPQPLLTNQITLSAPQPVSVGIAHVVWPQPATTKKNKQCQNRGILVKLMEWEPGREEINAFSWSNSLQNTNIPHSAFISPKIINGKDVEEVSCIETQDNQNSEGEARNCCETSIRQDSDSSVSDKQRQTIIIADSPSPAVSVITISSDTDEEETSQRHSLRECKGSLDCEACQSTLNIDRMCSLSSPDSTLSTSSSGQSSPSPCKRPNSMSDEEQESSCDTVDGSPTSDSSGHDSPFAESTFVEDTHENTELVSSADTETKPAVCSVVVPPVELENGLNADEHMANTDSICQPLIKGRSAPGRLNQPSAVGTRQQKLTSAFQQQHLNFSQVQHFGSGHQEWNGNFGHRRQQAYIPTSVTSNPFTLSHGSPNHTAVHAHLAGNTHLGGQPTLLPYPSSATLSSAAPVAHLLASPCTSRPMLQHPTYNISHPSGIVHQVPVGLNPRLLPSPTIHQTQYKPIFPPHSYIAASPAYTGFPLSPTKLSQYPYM
Sequence of Fibroblast growth factor receptor 4 (Homo sapiens) (P22455 22-802 limits assumed): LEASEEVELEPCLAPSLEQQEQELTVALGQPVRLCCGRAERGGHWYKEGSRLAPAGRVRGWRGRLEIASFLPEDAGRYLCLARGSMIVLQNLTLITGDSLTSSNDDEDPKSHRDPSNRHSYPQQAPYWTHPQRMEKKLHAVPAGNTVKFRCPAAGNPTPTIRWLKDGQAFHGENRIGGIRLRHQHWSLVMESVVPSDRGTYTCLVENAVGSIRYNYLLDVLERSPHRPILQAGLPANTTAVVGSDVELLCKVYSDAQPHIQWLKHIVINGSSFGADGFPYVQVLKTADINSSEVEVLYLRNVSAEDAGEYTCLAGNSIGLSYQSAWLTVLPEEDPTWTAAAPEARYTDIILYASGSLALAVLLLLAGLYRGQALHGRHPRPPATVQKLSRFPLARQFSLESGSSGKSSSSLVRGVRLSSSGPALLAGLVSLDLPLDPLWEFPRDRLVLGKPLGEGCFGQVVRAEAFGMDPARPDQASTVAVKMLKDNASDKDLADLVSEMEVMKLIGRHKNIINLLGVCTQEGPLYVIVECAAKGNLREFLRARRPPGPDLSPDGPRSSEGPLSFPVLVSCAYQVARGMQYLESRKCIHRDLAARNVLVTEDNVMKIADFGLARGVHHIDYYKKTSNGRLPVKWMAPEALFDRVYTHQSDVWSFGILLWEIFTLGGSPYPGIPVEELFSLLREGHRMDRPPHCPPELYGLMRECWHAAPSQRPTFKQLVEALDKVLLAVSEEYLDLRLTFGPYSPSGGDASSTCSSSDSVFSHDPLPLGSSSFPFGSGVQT
Sequence of Serine/threonine-protein kinase ULK1 (Homo sapiens) (O75385 whole entry, the tested form may be a part): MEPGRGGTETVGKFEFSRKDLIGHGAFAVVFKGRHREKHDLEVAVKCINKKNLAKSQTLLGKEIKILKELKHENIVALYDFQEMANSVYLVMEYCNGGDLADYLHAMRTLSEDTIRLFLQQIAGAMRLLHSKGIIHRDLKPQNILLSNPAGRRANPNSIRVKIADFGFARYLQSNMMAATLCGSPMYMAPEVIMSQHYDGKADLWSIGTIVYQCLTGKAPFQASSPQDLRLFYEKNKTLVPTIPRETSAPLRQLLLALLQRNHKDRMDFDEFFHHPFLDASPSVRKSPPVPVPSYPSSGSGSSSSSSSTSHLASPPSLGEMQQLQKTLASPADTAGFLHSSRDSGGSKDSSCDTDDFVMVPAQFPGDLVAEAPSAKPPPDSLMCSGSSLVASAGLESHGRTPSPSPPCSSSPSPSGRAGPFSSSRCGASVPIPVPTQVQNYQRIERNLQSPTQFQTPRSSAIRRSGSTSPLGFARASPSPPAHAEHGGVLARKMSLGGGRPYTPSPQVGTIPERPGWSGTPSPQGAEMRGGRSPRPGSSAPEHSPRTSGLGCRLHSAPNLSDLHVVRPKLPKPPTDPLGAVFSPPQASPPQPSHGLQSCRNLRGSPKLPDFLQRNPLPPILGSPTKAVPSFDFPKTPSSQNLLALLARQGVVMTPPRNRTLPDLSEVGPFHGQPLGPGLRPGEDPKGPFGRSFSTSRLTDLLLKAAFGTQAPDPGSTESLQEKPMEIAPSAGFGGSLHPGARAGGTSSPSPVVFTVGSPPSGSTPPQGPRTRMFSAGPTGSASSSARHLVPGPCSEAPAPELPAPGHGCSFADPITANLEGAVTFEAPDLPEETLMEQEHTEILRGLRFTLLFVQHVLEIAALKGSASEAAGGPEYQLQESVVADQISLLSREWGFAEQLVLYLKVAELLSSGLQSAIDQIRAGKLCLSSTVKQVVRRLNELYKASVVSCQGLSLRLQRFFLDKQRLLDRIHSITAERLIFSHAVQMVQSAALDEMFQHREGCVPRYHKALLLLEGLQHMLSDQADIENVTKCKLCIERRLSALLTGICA
Sequence of Myosin light chain kinase family member 4 (Homo sapiens) (Q86YV6 whole entry, the tested form may be a part, canonical isoform): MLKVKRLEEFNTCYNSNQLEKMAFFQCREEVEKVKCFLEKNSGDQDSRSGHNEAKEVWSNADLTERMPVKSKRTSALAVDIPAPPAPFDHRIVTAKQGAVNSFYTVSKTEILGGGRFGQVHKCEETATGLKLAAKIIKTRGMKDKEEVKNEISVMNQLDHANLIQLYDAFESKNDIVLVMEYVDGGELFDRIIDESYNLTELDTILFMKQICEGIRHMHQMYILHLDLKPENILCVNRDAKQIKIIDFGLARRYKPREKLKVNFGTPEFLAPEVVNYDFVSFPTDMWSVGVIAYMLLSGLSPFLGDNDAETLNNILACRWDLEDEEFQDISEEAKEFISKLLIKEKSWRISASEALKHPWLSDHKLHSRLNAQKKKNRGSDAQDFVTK
Sequence of SRSF protein kinase 2 (Homo sapiens) (P78362 whole entry, looked up, the tested form may be a part): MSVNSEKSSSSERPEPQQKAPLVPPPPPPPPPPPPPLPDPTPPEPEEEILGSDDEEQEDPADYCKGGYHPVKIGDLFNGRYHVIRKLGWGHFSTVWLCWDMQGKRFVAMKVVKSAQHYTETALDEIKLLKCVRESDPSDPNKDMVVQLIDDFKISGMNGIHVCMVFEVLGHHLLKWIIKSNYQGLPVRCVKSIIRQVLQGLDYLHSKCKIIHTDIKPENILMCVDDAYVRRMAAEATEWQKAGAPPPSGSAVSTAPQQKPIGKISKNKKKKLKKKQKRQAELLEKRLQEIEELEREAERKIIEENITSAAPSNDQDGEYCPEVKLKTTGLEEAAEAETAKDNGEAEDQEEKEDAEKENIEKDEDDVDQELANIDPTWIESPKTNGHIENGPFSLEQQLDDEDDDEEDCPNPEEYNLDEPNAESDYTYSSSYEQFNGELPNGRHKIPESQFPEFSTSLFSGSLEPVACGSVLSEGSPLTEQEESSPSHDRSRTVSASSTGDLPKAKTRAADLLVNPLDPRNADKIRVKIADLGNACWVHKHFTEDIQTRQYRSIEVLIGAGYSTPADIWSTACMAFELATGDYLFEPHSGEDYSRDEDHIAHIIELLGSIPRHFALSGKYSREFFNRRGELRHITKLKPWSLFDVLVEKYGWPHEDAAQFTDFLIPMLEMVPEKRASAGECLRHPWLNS
Sequence of NUAK family SNF1-like kinase 1 (Homo sapiens) (O60285 whole entry, the tested form may be a part): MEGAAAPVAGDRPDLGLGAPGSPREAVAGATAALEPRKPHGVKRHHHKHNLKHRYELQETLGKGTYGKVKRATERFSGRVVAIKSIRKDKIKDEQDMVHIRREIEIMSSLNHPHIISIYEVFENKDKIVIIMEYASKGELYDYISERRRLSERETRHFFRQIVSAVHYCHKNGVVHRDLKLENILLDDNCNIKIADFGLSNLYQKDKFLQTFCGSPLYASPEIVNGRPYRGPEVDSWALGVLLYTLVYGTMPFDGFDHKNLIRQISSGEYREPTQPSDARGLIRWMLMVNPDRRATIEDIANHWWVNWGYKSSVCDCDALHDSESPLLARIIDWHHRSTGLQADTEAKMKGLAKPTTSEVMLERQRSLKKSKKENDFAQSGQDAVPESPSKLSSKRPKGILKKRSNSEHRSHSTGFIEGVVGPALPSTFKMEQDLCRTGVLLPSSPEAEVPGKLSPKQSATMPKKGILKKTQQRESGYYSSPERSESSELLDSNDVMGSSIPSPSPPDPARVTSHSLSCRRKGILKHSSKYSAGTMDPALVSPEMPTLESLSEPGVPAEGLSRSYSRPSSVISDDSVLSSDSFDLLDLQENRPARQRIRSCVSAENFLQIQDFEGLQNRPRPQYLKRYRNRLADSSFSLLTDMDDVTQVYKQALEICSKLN

On to `Cc1ccc(NC(=O)c2ccc(CN(CCN(C)C)C(=O)c3cccnc3)cc2)cc1Nc1nccc(-c2cccnc2)n1`, for which the Activity in series [1] worked out at 80%; in [2] it was 93%; in series [3] it was 99%; in [4], 100%; in [5], 90%; in series [6], 91%. Also, the Activity is 93% in series [7]; 59% in [8]; 100% in series [9]; 100% in [10]; 76% in series [11]; 99% in series [12]. Moreover, the Activity in series [13] was found to be 100%; in series [14] it was 100%; in [15] it was 86%; in series [16], 88%; in series [17], 100%; in series [18], 100%. Besides, the 50% growth inhibitory concentration (GI50) in [19] is > 10 µM. The compound also gave an AUC(0-t) in [20] of 528 ng·h/mL.
